Source: ChEMBL document CHEMBL3112463, “Synthesis and biological activity of polyalthenol and pentacyclindole analogues” (2014)

Legend:
Format in all cases: functional
[1] = test system: WiDr; assay: Antiproliferative activity against human WiDr cells assessed as growth inhibition after 48 hrs by SRB assay
Method in brief: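 WiDr cells seeded at 20,000 cells/well after trypsinization into antibiotic-containing medium (trypan blue viability >97%). Culture at 37 °C, 5% CO₂ with foetal calf serum and 2 mM L-glutamine. Exposure to triplicate compound dilutions from DMSO stocks (0.25% v/v DMSO control) started day 1, lasting 48 h. Fixed with ice-cold 50% TCA, 60 min at 4 °C, then SRB, OD 492 nm background-subtracted.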

[2] = test system: T47D; assay: Antiproliferative activity against human T47D cells assessed as growth inhibition after 48 hrs by SRB assay
Method in brief: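 T-47D cells grown at 37 °C, 5% CO₂ in serum- and 2 mM L-glutamine-containing medium. Trypsinized, viability >97% by trypan blue, seeded at 15,000 cells/well. Compounds added day 1 in triplicate dilutions (DMSO vehicle 0.25% v/v as control) for 48 h. Cold 50% TCA fixation 60 min at 4 °C, SRB read at 492 nm with blank correction.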

[3] = test system: HeLa; assay: Antiproliferative activity against human HeLa cells assessed as growth inhibition after 48 hrs by SRB assay
Method in brief: (§1)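 Cells maintained at 37 °C, 5% CO₂ in medium with foetal calf serum and 2 mM L-glutamine. Trypsinized into antibiotic medium, >97% viable by trypan blue, plated at 10,000 cells/well. Triplicate dilutions from DMSO stocks (0.25% v/v DMSO control) added on day 1 for 48 h. TCA fixation (50%, 4 °C, 60 min), SRB stain, OD 492 nm corrected for medium-only blank.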

[4] = test system: SW1573; assay: Antiproliferative activity against human SW1573 cells assessed as growth inhibition after 48 hrs by SRB assay; details: SW1573, 48 h; method in brief: as §1
[5] = Antiproliferative activity against human HBL100 cells assessed as growth inhibition after 48 hrs by SRB assay; details: HBL-100, 48 h; method in brief: as §1
[6] = test system: A549; assay: Antiproliferative activity against human A549 cells assessed as growth inhibition after 48 hrs by SRB assay; details: A549, 48 h
Method in brief: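 Cells kept in medium with foetal calf serum and 2 mM L-glutamine at 37 °C, 5% CO₂. Trypsinized, resuspended in penicillin/streptomycin medium, >97% trypan blue viability, seeded at 10,000 cells/well. Compounds from DMSO stocks (0.25% v/v DMSO control), triplicate dilutions, added day 1 for 48 h. Fixed with cold 50% TCA for 60 min at 4 °C, then SRB staining, OD 492 nm, background corrected.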

Compound	GI50 [1] [µM]	GI50 [2] [µM]	GI50 [3] [µM]	GI50 [4] [µM]	GI50 [5] [µM]	GI50 [6] [µM]
COC(=O)[C@@]1(C)CCC=C2[C@@H]1CC[C@@H](C)[C@]2(C)Cc1c(C)[nH]c2ccc(Cl)cc12	18	17	12	14	15	17
COC(=O)[C@@]1(C)CCC=C2[C@@H]1CC[C@@H](C)[C@]2(C)Cc1c[nH]c2ccc(Cl)cc12	20	17	11	11	17	16
COC(=O)[C@@]1(C)CCC=C2[C@@H]1CC[C@@H](C)[C@]2(C)Cc1c[nH]c2ccc(C(F)(F)F)cc12	18	15	11	14	15	15
COC(=O)[C@@]1(C)CC[C@@H]2C3=C1CC[C@@H](C)[C@]3(C)C[C@@H]1c3cccc(Br)c3N[C@H]21	54	37	22	44	40	42
COC(=O)[C@@]1(C)CCC=C2[C@@H]1CC[C@@H](C)[C@]2(C)Cc1c(C)[nH]c2c(C)cccc12	21	19	14	15	16	14
COC(=O)[C@@]1(C)CC[C@@H]2C3=C1CC[C@@H](C)[C@]3(C)C[C@@H]1c3cc(Cl)ccc3N[C@H]21	48	28	23	38	28	35
COC(=O)[C@@]1(C)CCC=C2[C@@H]1CC[C@@H](C)[C@]2(C)Cc1c(C)[nH]c2ccc(Br)cc12	15	16	11	14	15	15
COC(=O)[C@@]1(C)CC[C@@H]2C3=C1CC[C@@H](C)[C@]3(C)Cc1c2[nH]c2ccc(Br)cc12	22	21	14	12	16	17
COC(=O)[C@@]1(C)CC[C@@H]2C3=C1CC[C@@H](C)[C@]3(C)Cc1c2[nH]c2c(Cl)cccc12	21	21	12	17	16	21
COC(=O)[C@@]1(C)CCC=C2[C@@H]1CC[C@@H](C)[C@]2(C)Cc1c[nH]c2ccccc12	8.7	4.2	3.6	7.3	4.5	5
COC(=O)[C@@]1(C)CC[C@@H]2C3=C1CC[C@@H](C)[C@]3(C)Cc1c2[nH]c2c(C)cccc12	22	23	12	16	13	16
COC(=O)[C@@]1(C)CC[C@@H]2C3=C1CC[C@@H](C)[C@]3(C)C[C@@H]1c3cc(C)ccc3N[C@H]21	32	23	18	23	15	27
COC(=O)[C@@]1(C)CC[C@@H]2C3=C1CC[C@@H](C)[C@]3(C)C[C@@H]1c3cc(OC)ccc3N[C@H]21	25	19	20	25	15	22
COC(=O)[C@@]1(C)CCC=C2[C@@H]1CC[C@@H](C)[C@]2(C)Cc1c(/C=C/[N+](=O)[O-])[nH]c2ccccc12	21	15	6.9	13	16	13
COC(=O)[C@@]1(C)CC[C@@H]2C3=C1CC[C@@H](C)[C@]3(C)Cc1c2[nH]c2ccc(OC)cc12	1.2	6.5	3.9	5.9	5	7.7
COC(=O)[C@@]1(C)CC[C@@H]2C3=C1CC[C@@H](C)[C@]3(C)Cc1c2[nH]c2c(Br)cccc12	37	31	18	26	26	35
